“And” between values parts separate entries of the source, which are not always exact repeats. Equal entries are not always repeated. One block for each molecule: values may come before it.
Tests used:
RyR2 [1] = conditions: cited from earlier work
[2] = Parallel artificial membrane permeability assay; type: in vitro ADME
In short: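 Donor compound at 500 μM in PBS pH 7.4 with TPGS, across hydrophobic membranes pretreated with 1% lecithin in n-dodecane, into PBS acceptor. Incubated 14–18 h at room temperature in a humidified chamber. Donor and acceptor were quantified by LC-MS; Papp, percent recovery and percent diffusion came from ratio formulas.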

RyR2 [3] = biological target: T1, RyR2 (Sus scrofa, UniProt A0A5G2R1W3); experiment: [3H]-ryanodine ligand binding assay, cardiac SR membrane; set-up: species or system porcine
In short: (§1)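 Porcine cardiac SR (3 mg/mL) was incubated 3 h at 37 °C with 7.5 nM [3H]-ryanodine and compound in 20 mM PIPES pH 7.0, 150 mM KCl, 5 mM ATP, 0.1 μM calmodulin and 0.1 μM free Ca (1 mM EGTA). Nonspecific binding used 15 μM cold ryanodine; maximal binding used 5 mM AMP-PNP plus 20 mM caffeine. Bound label was counted by filtration and scintillation, normalized to vehicle; 4-parameter fit.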

RyR2 [4] = biological target: T1, RyR2; experiment: RyR2 single-channel recording in artificial lipid bilayers; type: biochemical, porcine
In short: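 Porcine cardiac SR vesicles were fused into PE:PS:PC (5:3:2) bilayers with symmetric 250 mM Cs+ and TES pH 7.4. The cis side held 0.1 μM free Ca (CaCl2/BAPTA) plus 2 mM ATP, at 23 ± 2 °C and +40 mV. Compound (0.01–10 or 1–100 μM) was added cis with DMSO <0.1%. Po came from 30–60 s at a 50% threshold, relative to vehicle on the same channel. Dwell times were fitted with 2 exponentials; 4-parameter fit.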

RyR1 [5] = biological target: T2, RyR1 (Sus scrofa, UniProt P16960); experiment: RyR1 single-channel recording in artificial lipid bilayers; type: biochemical, porcine
In short: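 Porcine longissimus dorsi SR vesicles were fused into PE:PS:PC (5:3:2) bilayers with symmetric 250 mM Cs+ and TES pH 7.4. The cis side held 0.1 μM free Ca (CaCl2/BAPTA) plus 2 mM ATP, at 23 ± 2 °C. Compound was added cis by aliquot or local perfusion, DMSO <0.1%. Po came from 30–60 s recordings, 50% amplitude threshold, 1 kHz filter. Nonlinear 4-parameter concentration-response fit.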

RyR1 [6] = biological target: T2, RyR1; experiment: [3H]-ryanodine ligand binding assay, skeletal SR membrane; set-up: species or system porcine
In short: as §1, with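 “skeletal” for “cardiac”, “(1” for “(3”, “10” for “7.5”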

Caco-2 cell monolayer = experiment: Caco-2 bidirectional permeability assay; type: in vitro ADME, human; conditions: recovery
In short: (§2)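 Caco-2 monolayers (passages 55–65) grown 21 days on 0.4 μm Transwell inserts and used only above 1000 Ω·cm2 TEER. Compound at 10 μM in HBSS (<1% DMSO) was dosed apically or basally. Samples at 0 and 2 h were analyzed by LC-MS for Papp, efflux ratio and recovery. Integrity was checked afterwards by lucifer yellow flux (≤0.5%).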

[7] = Caco-2 bidirectional permeability assay; type: in vitro ADME, human; conditions: human, Caco-2, pH 7.4
In short: as §2

RyR2 [8] = biological target: RyR2 (Mus musculus, UniProt E9Q401); experiment: Ca spark assay in permeabilized ventricular cardiomyocytes; type: cell-based, C57BL/6J mice; conditions: for Concentration dependence of Ca spark frequency: increasing concentrations
In short: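 Mouse ventricular myocytes (C57BL/6J, 12–18 weeks, both sexes) attached 10 min on laminin at room temperature, saponin-permeabilized (40 μg/mL, 40 s), then bathed 15 min in pH 7.2 internal solution (5 mM MgATP, 0.5 mM EGTA, 0.12 mM CaCl2, Fluo-4) with 0.1% DMSO or test compound. Confocal x-t sparks in brick-shaped cells; caffeine used as reference activator. Hierarchical mixed-effects statistics; 4-parameter concentration-response fit.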

T1 sequence (A0A5G2R1W3 20-4900): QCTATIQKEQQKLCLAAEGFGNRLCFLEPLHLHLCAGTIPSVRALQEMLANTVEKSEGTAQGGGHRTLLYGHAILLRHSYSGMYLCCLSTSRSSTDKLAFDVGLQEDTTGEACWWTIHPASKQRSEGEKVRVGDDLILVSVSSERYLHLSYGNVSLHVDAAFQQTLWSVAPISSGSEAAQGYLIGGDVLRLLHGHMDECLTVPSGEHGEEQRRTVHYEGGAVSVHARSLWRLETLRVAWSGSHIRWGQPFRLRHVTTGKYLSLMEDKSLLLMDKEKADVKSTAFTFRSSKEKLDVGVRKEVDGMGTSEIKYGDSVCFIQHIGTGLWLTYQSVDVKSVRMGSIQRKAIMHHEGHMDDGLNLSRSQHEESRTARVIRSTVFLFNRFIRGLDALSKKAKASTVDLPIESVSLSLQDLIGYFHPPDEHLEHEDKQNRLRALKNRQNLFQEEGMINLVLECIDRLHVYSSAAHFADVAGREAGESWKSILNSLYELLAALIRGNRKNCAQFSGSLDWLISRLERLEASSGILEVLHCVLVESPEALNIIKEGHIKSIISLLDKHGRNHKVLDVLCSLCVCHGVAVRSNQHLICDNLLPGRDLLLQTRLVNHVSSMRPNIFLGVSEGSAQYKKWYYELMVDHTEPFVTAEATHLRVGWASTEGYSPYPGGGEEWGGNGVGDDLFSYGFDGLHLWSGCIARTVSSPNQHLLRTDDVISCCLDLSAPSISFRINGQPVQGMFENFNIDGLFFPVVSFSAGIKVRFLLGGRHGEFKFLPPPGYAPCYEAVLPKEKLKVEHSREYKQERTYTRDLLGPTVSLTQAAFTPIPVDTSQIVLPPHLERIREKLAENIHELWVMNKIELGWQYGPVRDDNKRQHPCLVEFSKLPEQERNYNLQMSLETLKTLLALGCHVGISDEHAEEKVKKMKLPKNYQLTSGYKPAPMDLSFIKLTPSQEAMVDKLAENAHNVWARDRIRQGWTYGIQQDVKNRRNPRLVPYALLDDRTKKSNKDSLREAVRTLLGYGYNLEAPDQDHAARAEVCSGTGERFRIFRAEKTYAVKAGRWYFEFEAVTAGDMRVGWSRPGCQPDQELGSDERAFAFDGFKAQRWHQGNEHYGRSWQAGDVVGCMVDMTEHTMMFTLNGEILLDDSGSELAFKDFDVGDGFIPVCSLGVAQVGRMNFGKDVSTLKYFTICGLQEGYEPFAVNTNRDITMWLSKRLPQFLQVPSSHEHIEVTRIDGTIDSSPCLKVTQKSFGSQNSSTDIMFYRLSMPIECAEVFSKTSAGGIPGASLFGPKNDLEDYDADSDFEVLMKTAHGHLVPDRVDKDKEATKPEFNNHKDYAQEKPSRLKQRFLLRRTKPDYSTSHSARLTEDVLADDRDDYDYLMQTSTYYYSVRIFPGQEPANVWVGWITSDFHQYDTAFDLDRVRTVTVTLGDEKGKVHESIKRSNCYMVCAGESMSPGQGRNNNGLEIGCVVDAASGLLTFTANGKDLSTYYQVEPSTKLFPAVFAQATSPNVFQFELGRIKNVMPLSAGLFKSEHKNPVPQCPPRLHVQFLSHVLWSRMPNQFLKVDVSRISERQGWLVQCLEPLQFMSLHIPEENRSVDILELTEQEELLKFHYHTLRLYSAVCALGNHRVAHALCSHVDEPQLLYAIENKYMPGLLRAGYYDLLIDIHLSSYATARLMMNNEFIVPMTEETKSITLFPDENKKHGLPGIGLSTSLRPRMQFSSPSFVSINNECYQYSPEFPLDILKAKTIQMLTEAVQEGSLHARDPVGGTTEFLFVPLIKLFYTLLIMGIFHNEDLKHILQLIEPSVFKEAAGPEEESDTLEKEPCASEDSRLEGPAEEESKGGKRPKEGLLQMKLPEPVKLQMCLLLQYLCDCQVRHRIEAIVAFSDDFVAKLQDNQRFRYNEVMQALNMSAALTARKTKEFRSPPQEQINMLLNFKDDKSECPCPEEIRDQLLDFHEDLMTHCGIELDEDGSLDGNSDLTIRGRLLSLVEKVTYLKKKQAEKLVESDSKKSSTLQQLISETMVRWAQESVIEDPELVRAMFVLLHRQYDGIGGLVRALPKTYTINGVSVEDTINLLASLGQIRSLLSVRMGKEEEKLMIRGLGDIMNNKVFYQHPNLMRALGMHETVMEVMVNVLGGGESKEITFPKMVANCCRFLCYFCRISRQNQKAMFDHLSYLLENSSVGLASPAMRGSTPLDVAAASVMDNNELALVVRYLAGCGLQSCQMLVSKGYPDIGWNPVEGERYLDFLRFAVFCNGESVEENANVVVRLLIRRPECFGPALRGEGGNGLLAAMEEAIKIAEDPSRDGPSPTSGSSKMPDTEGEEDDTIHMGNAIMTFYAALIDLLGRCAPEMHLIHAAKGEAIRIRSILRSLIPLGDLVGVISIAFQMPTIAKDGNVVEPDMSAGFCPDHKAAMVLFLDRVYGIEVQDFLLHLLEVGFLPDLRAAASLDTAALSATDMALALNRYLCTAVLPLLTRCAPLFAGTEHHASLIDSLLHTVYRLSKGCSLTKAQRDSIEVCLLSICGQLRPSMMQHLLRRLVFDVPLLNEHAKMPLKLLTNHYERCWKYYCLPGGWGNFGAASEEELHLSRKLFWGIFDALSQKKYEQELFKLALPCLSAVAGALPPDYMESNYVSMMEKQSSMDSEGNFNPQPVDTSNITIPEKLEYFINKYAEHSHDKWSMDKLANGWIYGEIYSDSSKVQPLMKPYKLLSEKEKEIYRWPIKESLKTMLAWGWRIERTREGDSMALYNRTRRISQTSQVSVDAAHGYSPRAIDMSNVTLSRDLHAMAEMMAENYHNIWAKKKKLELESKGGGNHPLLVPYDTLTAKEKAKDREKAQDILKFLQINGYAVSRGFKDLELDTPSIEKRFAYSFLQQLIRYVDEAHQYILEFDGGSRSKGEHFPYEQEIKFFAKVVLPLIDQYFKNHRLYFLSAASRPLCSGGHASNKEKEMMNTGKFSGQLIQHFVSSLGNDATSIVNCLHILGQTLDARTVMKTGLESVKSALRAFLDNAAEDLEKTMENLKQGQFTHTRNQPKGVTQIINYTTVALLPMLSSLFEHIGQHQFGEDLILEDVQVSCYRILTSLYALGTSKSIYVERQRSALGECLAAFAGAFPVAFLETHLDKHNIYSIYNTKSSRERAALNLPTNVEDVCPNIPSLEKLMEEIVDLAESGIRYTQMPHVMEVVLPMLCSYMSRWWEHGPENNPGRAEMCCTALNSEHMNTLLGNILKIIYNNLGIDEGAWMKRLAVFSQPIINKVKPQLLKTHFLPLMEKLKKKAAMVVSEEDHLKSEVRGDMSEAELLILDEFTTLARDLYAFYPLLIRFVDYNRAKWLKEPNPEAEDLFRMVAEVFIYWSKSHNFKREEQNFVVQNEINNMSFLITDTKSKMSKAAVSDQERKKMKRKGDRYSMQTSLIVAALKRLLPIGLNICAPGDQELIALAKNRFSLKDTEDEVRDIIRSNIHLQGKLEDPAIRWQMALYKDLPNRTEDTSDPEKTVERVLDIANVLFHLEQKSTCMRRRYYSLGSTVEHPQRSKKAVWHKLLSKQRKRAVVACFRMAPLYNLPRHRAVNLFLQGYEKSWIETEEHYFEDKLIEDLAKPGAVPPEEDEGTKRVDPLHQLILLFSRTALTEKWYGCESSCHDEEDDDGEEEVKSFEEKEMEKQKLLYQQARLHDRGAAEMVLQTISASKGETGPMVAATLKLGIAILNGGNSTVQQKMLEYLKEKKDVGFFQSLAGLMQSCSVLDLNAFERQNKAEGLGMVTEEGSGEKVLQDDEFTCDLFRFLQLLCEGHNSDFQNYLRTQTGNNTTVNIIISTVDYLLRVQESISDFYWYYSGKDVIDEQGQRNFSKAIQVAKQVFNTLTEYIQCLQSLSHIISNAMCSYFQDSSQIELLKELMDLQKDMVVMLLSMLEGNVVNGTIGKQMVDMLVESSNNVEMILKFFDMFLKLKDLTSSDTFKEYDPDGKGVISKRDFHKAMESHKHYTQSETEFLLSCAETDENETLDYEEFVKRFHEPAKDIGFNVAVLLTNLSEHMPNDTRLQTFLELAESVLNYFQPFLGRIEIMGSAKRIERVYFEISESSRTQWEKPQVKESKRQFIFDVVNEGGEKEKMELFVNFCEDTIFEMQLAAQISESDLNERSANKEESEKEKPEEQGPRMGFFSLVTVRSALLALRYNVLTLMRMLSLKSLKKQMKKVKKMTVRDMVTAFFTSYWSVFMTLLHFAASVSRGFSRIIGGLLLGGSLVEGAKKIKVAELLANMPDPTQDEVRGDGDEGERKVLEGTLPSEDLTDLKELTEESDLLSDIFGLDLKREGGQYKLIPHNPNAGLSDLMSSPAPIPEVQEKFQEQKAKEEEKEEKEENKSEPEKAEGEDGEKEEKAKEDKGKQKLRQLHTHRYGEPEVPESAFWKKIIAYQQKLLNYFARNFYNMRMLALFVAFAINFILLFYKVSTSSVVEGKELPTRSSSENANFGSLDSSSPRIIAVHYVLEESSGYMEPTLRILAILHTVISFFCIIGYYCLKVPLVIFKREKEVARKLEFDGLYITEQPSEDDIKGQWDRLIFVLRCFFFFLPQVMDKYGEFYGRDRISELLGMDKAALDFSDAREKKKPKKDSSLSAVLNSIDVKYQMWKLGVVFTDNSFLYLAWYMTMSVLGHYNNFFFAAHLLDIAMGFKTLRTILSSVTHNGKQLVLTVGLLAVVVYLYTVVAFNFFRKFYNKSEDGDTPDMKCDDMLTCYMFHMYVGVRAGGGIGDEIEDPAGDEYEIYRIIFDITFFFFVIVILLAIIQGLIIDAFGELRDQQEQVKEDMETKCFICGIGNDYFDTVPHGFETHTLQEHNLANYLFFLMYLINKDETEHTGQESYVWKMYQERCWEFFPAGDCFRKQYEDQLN

SMILES: O=C1CN(/N=C/c2ccc(-c3ccc([N+](=O)[O-])cc3)o2)C(O)=N1 [dantrolene]
Maximal inhibition of RyR2 (RyR2 [1]): ~50%

% Diffusion ([2]; PAMPA): 7%
%R ([2]; PAMPA recovery): 92%
Papp at 500 µM ([2]; PAMPA, pH 7.4, Permeability (experimental permeability rate)): < 2 ×10⁻⁶ cm/s
EC50 (RyR2 [3]): ~46 µM
Emax (RyR2 [3]; read-out: Emax, increase of [3H]-ryanodine binding to RyR2 normalized to vehicle): ~29%
IC50 (RyR2 [4]): ~32.2 µM
EC50 (RyR2 [4]; EC50, activation of RyR2 single-channel Po, pCa 7, 2 mM ATP, +40 mV, 95% CI 1.4–63.1 μM): ~30 µM and ~32.2 µM
Mean closed duration (RyR2 [4]; activert ≥50 μM versus vehicle): decreased
Mean open duration (RyR2 [4]; activert ≥50 μM versus vehicle): without altering
Potency on RyR2 compared with ent-verticilide (fold less potent) (RyR2 [4]; compared with ent-verticilide): ~100 fold
Emax (RyR2 [4]; read-out: Emax, partial activation of RyR2 single-channel Po): ~34%
EC50 (RyR1 [5]): ~10.5 µM
Emax (RyR1 [5]; read-out: Emax, increase of RyR1 single-channel Po): ~14.4%
EC50 (RyR1 [6]): ~9 µM
Emax (RyR1 [6]; read-out: Emax, increase of [3H]-ryanodine binding to RyR1 normalized to vehicle): ~17%
%R (A-B) (Caco-2 cell monolayer; apical-to-basal): 101%
%R (B-A) (Caco-2 cell monolayer; basal-to-apical): 80%
Papp A→B at 2 h, 10 µM [7]: 0.4 ×10⁻⁶ cm/s
Papp B→A at 2 h, 10 µM [7]: 1.1 ×10⁻⁶ cm/s
Papp at 2 h, 10 µM [7]: < 1 ×10⁻⁶ cm/s
efflux ratio at 2 h, 10 µM [7]: 2.73
Average duration of the Ca spark (RyR2 [8]; 25 μM): modestly increased
Overall RyR2-mediated SR Ca leak (RyR2 [8]; 25 μM): elevated
Reduction of SR Ca load (amplitude of caffeine-induced Ca transient) (RyR2 [8]; 25 μM): ~10%
Size (amplitude or width) of the average Ca spark (RyR2 [8]; 25 μM): without changes
Ca spark frequency versus vehicle (RyR2 [8]; 25 μM, 15 min, permeabilized cardiomyocytes): increase
Distribution of Ca spark duration compared with DMSO control (RyR2 [8]; 100 μM activert): prolonged
Concentration dependence of Ca spark frequency (RyR2 [8]): dose-dependent increase
SMILES: CCCCC[C@@H]1OC(=O)[C@@H](C)N(C)C(=O)[C@H](CCCCC)OC(=O)[C@@H](C)N(C)C(=O)[C@H](CC(=O)O)OC(=O)[C@@H](C)N(C)C(=O)[C@H](CCCCC)OC(=O)[C@@H](C)N(C)C1=O [activert, 2-((2S,5R,8S,11R,14S,17R,20S,23R)-4,5,10,11,16,17,22,23-Octamethyl-3,6,9,12,15,18,21,24-octaoxo-8,14,20-tripentyl-1,7,13,19-tetraoxa-4,10,16,22-tetraazacyclotetracosan-2-yl)acetic acid]

Ca spark duration with caffeine (RyR2 [8]; 1 mM caffeine): many long-lasting sparks
Concentration dependence of Ca spark frequency (RyR2 [8]): dose-dependent response
SMILES: Cn1c(=O)c2c(ncn2C)n(C)c1=O [caffeine, reference compound]
